# Rows were chosen to be rich in hits. Some 4.1% of all compounds tested hit in one or more screens of this group.
# Redox H2O2 prof – compounds producing H2O2 with reducing agent – biochemical, NIH compound library profiling, artefact control for MLSCN library redox annotation, primary screen | DTT-dependent redox cycling H2O2, phenol red/HRP absorbance; 100% = 100 µM peroxide control, 0% = buffer | activation, % at 10 µM | 0.03% of 200,000 active | AID 878;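 active = activation of at least 50% relative to the plate's high and low controls in the primary single-dose screen; inactive = activation below 50%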;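 also: compound incubated with DTT at 0.8 mM final as the reducing agent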
# Dynein transport – dynein cargo transport inhibition; 3617.4 mouse cells, GR-EGFP nuclear translocation imaging; test concentration mostly 20 µM; stimulated with dexamethasone, 1 µM; active compounds read low; 0.47% of 220,000 active; z-score, hits read low; AID 1381;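 active = plate z-score of nuclear minus cytoplasmic receptor signal below a set negative limit, without overly bright fluorescence or cell loss, cut at about -3.5 in these data, passing the limit was not always enough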;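 also: z-score of nuclear minus cytoplasmic ring GR-EGFP intensity difference per well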
#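 Buffer or medium: tetracycline-free induction medium containing charcoal-stripped FBS / Reagent: dexamethasone agonist, 1.0 µM final, for 30 min / Technique: automated 10x imaging of fixed Hoechst-stained cells / Times: induction 48 h, compound 1 h, agonist 30 min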
# ROMK mod – modulates human ROMK potassium channel activity; P48048; Tet-inducible ROMK, thallium flux fluorescence; actives lie on both sides; B-score at 10 µM; 2% of 130,000 active; AID 1918;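 active = signal ratio slope over the read window, or its plate-corrected B-score, at least 3 SD from the plate mean, either direction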;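 also: B-score of the F/F0 ratio slope over 7 to 12 s after thallium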
# Target sequence (P48048 whole entry, looked up): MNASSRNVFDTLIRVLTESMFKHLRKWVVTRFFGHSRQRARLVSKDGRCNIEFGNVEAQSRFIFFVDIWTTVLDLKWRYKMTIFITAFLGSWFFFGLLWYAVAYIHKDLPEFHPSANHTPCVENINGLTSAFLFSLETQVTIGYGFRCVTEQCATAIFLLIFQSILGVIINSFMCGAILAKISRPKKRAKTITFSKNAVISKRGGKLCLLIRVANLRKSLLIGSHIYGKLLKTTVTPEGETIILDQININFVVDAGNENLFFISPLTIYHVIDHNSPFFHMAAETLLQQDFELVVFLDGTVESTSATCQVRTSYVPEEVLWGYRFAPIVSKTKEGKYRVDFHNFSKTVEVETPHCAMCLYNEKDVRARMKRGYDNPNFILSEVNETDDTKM
# Autophagy HCS – alters autophagy in cells | MEF GFP-LC3 puncta imaging; test concentration mostly 10 µM | calls only at 10 µM (by protocol) | 0.98% of 190,000 active | AID 463193;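 active = percentage of spot-positive cells more than 3 SD above its plate mean, without a fluorescence outlier flag or 80% toxicity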;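 also: spot-positive cell cutoff set from DMSO-treated cells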
# KCC2 mod – KCC2 (human) Cl- transport modulation; Q9H2X9; KCC2 cells, thallium flux FluoZin-2 fluorescence; B-score of Tl+ flux slope (higher = more flux/activation; lower = inhibition) at 10 µM; 2.2% of 190,000 active; AID 1456;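 active = thallium flux slope and its plate-corrected score both differing from the plate sample mean at a set confidence after two filtering rounds, in either direction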;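 also: slope of fluorescence scaled to starting intensity during 10 to 20 s after thallium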
# Starred values were filed as active, the others as inactive; i = inactive; . = not tested or not shown; + = active, no number.
SMILES,Redox H2O2 prof,Dynein transport,ROMK mod,Autophagy HCS,KCC2 mod
COc1ccc(-c2cc(CCCC(=O)N3CCN(c4ccc(OC)cc4)CC3)no2)cc1,-0.7,-0.721,.,i,-0.927
Cn1cccc1/C=N/n1c(-c2ccc(Cl)cc2)n[nH]c1=S,2.0,1.37,.,i,.
Cc1ccc(C(=O)NNC(=S)NC(=O)COc2ccccc2)cc1,-0.9,-0.715,6.61*,i,94.8*
c1ccc2c(c1)oc1c(NCCCn3ccnc3)ncnc12,0.5,3.39,.,+,.
COc1ccc2o/c(=N\O)c(C(=O)Nc3ccccc3OC)cc2c1,0.5,-4.15*,.,i,0.296
CCOC(=O)c1c(C)c(C(=O)N2CCc3ccccc3C2)c(C)n1CC,-0.6,0.499,.,i,-4.56*
O=[N+]([O-])c1ccc(CSc2nnc(Cc3ccccc3)n2-c2ccc(F)cc2)cc1,2.2,-0.276,-1.96,+,-1.77
CNC(=O)c1ccc(NC(=O)/C=C/c2cccc(F)c2)cc1,0.1,-0.858,-0.169,i,-0.307
Cc1cccc(OCC(O)CN2C(C)(C)CC(O)CC2(C)C)c1 (stereo unspecified),8.5,-0.708,0.299,+,2.57
N=c1n(CCN2CCCCC2)c2ccccc2n1CC(O)COc1ccccc1 (stereo unspecified),-0.1,1.85,.,+,0.868
O=C1CN(c2nc(-c3ccccc3)c3cc(Cl)ccc3n2)c2ccccc2N1,1.3,5.41,.,+,0.278
CCOC(=O)COc1ccccc1/C=C\[N+](=O)[O-],-0.3,-3.56*,.,i,0.593
Cc1ccc(S(=O)(=O)Oc2ccccc2/C=N/N=C(N)N)cc1,-1.8,-0.143,-2.08,i,0.0451
COc1ccc(-n2c(Cc3cccn3C)nnc2SCC(=O)NCc2ccccc2Cl)cc1,-0.7,1.2,.,+,-0.775
CCN(CC)c1ccc(/C=C(/C#N)C(=O)NCc2ccccc2)o1,-0.2,-0.197,-0.93,+,i
O=C(CN(c1cccc(Cl)c1)S(=O)(=O)c1ccc(Cl)cc1)N1CCc2ccccc2C1,-0.5,-0.456,0.149,i,-1.42
N#CC1=C(N)Oc2c(ccc3ccccc23)C1c1cccs1 (stereo unspecified),2.5,-1.19,0.51,+,-1.28
O=[N+]([O-])c1ccc(O)c(/C=N/n2c(CO)nc3ccccc32)c1,.,-0.946,.,.,-1.52
CNC(=O)CSc1nnc(SCCC(=O)O)s1,0.1,-0.268,0.934,i,1.26
CC1(C)Cc2nc3sc4c(SCC(=O)O)ncnc4c3cc2CO1,.,-0.728,.,.,1.41
COC(=O)c1cc(=O)n(Cc2ccc3c(c2)OCO3)c(=Nc2ccccc2)s1,-0.8,-3.52*,.,i,0.693
CCN(CC)C(=O)CN(c1cc2c(cc1OC)oc1ccccc12)S(=O)(=O)c1ccccc1,2.0,0.171,-4.59*,i,-1.21
CCOC(=O)Cc1c(C)nc(Cc2ccc(OC(C)C)cc2)[nH]c1=O,-0.7,-0.727,-0.343,i,-0.327
O=C1Nc2ccc(Br)cc2C1(O)Cc1ccccn1 (stereo unspecified),2.9,-0.0426,.,i,-0.303
CCN(CC)CCNC(=O)c1cc2c(-c3ccc(Cl)cc3)nn(C)c2s1,-2.3,-0.824,.,+,.
SMILES,Redox H2O2 prof,Dynein transport,ROMK mod,Autophagy HCS,KCC2 mod
CCc1cccc(CC)c1N(COC)C(=O)Cn1ccccc1=N,-1.1,0.11,0.649,+,.
CC1Cc2ccccc2N1C(=O)C1CCCN(S(=O)(=O)c2cccc3nsnc23)C1 (stereo unspecified),1.4,1.84,-3.09*,i,-0.106
CCCn1nc(Oc2nc(N(C)C)nc(N(C)C)n2)ccc1=O,-0.4,-0.123,0.735,i,0.0259
CCc1nc2n(n1)C(O)c1cc([N+](=O)[O-])ccc1S2 (stereo unspecified),.,-0.919,.,.,0.349
COC(=O)c1ccccc1NC(=S)NC(=O)COc1ccccc1,-0.5,0.633,.,i,.
O=C(Nc1nc(=S)ss1)c1ccc(Cl)cc1Cl,1.6,-0.207,.,i,4.98*
Cc1cc(Br)ccc1NC(=O)CNC(=O)CN1C(=O)NC2(CCCCCC2)C1=O,1.8,0.0626,.,i,.
O=C1c2ccccc2NC(c2ccc(Cl)cc2Cl)N1Cc1ccccc1 (stereo unspecified),0.2,2.56,-0.721,i,-0.085
NC(=O)N=Nc1c(O)[nH]c2ccc([N+](=O)[O-])cc12,.,0.258,.,.,0.031
COc1ccc(/C=C2\CN(Cc3ccccc3)C/C(=C\c3ccc(OC)cc3OC)C2=O)c(OC)c1,-3.4,0.515,.,i,-1.69
CCCCNC(=S)N=Nc1c(O)n(Cc2ccccc2)c2ccccc12,0.7,1.77,.,i,8.82*
CSC1=NC(=O)/C(=C/c2ccc(SC)cc2)S1,-0.6,0.179,-0.652,i,0.0158
CC1=CC(C)(C)N(S(=O)(=O)c2ccc(C)cc2)c2cc(C)ccc21,0.2,0.698,1.64,+,0.309
CCCCCc1ccc(C(=O)CCCC)c(=S)[nH]1,0.2,-0.652,3.84*,i,119*
N#Cc1ccc(-c2ccc(OCC(=O)NCC(=O)Nc3ccc(F)c(F)c3F)cc2)cc1,0.0,-0.0883,.,i,1.25
Cc1ccc(Nc2c(N)c(=O)oc3ccccc23)cc1,0.1,-0.637,.,+,-0.39
CC1=C(C)C(=O)NC(Nc2nc(C)c3cc(C)cc(C)c3n2)N1 (stereo unspecified),3.1,-1.04,.,+,-0.38
CC(=O)CCC(=O)N1CCCC(CNC(=O)c2ccc(-c3ccccc3)cc2)C1 (stereo unspecified),-0.5,-0.673,.,i,-1.93
Cc1cccc(N2C(=O)CS/C2=N\NC(=O)c2ccc(Cl)cc2)c1C,0.8,-0.377,0.11,i,2.96*
COc1ccc2nc(/N=C/c3c(C)[nH]n(-c4ccc(C)cc4C)c3=O)sc2c1,0.6,0.532,.,i,61.5*
O=S(=O)(Nc1cc(Sc2cccc3cccnc23)c(O)c2ccccc12)c1ccc(F)cc1,-0.6,-0.787,.,i,48*
CCN(CCn1cccn1)C(=O)CC1C(=O)NCCN1Cc1ccc(OC)c(OC)c1 (stereo unspecified),0.1,0.0767,0.294,+,1.34
CN1C=CC=C/C1=C1\SC(=S)N(N)C1=O,-0.8,0.34,1.8,i,-1.78
COc1ccc(S(=O)(=O)N2CCC(O)(c3ccc4c(c3)OCO4)CC2)cc1,0.0,0.778,.,i,0.0804
O=C(CNc1ccccc1)N/N=C/c1ccc([N+](=O)[O-])o1,2.1,0.179,.,i,.
Cc1ccsc1CNC(=O)c1c(-c2ccccc2)noc1C,.,-0.752,.,.,0.056
S=c1[nH]nc(-c2ccccc2)n1/N=C/C=C/c1ccco1,0.1,0.176,.,i,3.8
